Key:
pKa = type: physicochemical
[1] = Food effect study A2103, single-dose PK in healthy volunteers; type: in vivo, human; details: single 600 mg dose
[2] = In vitro solubility in aqueous buffered solutions and biorelevant media; type: physicochemical; details: for solubility at 24 h: thermodynamic from solid
Summary of the method: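 Crystalline succinate salt of test compound (~763 mg, ~600 mg free-form equivalent) added to 250 mL of 50 mM aqueous buffer (HCl/KCl pH 2.0, acetate pH 4.5, phosphate pH 6.8 or 7.5) or FaSSIF v1 (pH 6.5, 3 mM taurocholate, 0.75 mM lecithin) or FeSSIF v1 (pH 5.0, 15 mM bile salt). Held at 37 ± 1°C with magnetic stirring. Liquid separated at 24 h and assayed by HPLC. Top tested level 2.4 mg/mL; triplicate, mean reported.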

A pKa (pKa; pKa1 (base)) of 8.6, a pKa (pKa; pKa2 (base)) of 5.5 and a half-life ([1]; both, human, plasma, oral, 600 mg, T1/2, Geo-mean (CV% Geo-mean), fed state (high-fat, high-calorie meal)) of 33.6 h were found for `CN(C)C(=O)c1cc2cnc(Nc3ccc(N4CCNCC4)cn3)nc2n1C1CCCC1` [Ribociclib] in this work. For the same compound, the “Tmax fed minus fasted, difference of the medians (90% CI)” value [1] was 1 (–2, 8) h, the solubility ([2]; acidic media) was ≤ 200 mg/mL and the solubility at 24 h ([2]; aqueous buffered solution, 37 °C, pH 2, aqueous buffer) was > 2.4 mg/mL. For the same compound, the solubility at 24 h ([2]; biorelevant medium FaSSIF v1, 37 °C, pH 6.5, fassif) was > 2.4 mg/mL and the solubility at 24 h ([2]; biorelevant medium FeSSIF v1, 37 °C, pH 5, fessif) was > 2.2 mg/mL.

Source: publication PMC6099197 (Clinical Pharmacology and Therapeutics, 2017)
